Paper PMC5879491 (Journal of the American Chemical Society, 2018)

Key:
H3R [1] = target: T1, H3R (Homo sapiens, UniProt Q9Y5N1); format: binding; conditions: for effect of illumination of compound solution at 360 ± 20 nm on affinity: data not shown
Procedure, shortened: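 A 1 mM stock of test compound was either illuminated at 360 ± 20 nm to PSS (checked by LC–MS) or kept dark; all later handling was in darkness. Competition ran at 10^-5 to 10^-12 M against 1.6 nM [3H]-Nα-methylhistamine. Membranes were homogenates of HEK293T cells PEI-transfected 48 h with human H3R (445 isoform). Incubation was 2 h at 25 °C in 50 mM Tris–HCl pH 7.4, followed by GF/C filtration and scintillation counting. Ki was obtained by Cheng–Prusoff; the shift was pKi cis minus pKi trans.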

hH2R = hH2R (Homo sapiens, UniProt P25021); assay: H2R radioligand binding
Chain of hH2R (P25021 whole entry): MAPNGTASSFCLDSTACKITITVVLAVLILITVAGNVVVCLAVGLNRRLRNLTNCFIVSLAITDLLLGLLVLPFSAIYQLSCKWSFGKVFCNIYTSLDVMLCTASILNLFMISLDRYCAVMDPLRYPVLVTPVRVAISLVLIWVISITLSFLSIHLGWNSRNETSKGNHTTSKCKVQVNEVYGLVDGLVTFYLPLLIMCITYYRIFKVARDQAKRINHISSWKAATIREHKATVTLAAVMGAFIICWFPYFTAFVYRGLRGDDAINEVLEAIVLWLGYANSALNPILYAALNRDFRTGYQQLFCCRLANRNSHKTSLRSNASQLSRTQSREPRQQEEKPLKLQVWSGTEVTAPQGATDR

hH4R = hH4R (Homo sapiens, UniProt Q9H3N8); assay: H4R radioligand binding
Chain of hH4R (Q9H3N8 whole entry): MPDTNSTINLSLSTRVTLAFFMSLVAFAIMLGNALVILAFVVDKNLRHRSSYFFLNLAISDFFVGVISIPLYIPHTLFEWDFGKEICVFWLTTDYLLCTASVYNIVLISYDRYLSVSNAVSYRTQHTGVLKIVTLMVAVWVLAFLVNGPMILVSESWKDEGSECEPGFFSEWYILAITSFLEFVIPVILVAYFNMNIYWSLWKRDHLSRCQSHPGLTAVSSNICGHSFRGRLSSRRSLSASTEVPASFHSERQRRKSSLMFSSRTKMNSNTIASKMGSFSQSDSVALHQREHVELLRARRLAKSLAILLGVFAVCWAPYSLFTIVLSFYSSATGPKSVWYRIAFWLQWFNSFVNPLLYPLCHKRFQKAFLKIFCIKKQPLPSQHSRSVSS

H3R [2] = target: T1, H3R; assay: Two-electrode voltage clamp; format: cell-based
[3] = Real-time photoisomerization rate by UV-vis under perpendicular illumination; format: physicochemical; conditions: 25 μM in 50 mM Tris-HCl pH 7.4 + 1% DMSO-d6
Procedure, shortened: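 Real-time kinetics: test compound at 25 μM in 50 mM Tris–HCl pH 7.4 with 1% DMSO-d6. Illumination alternated between 360 ± 20 nm and 434 ± 9 nm, delivered perpendicular to the spectrometer beam. Spectra were taken at 1 s intervals, with absorbance followed at 344 or 319 nm depending on compound. Photoisomerization half-lives came from fits to the absorbance data.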

[4] = Photostability and fatigue resistance under prolonged or repeated illumination; format: physicochemical

T1 sequence (Q9Y5N1 whole entry, canonical isoform): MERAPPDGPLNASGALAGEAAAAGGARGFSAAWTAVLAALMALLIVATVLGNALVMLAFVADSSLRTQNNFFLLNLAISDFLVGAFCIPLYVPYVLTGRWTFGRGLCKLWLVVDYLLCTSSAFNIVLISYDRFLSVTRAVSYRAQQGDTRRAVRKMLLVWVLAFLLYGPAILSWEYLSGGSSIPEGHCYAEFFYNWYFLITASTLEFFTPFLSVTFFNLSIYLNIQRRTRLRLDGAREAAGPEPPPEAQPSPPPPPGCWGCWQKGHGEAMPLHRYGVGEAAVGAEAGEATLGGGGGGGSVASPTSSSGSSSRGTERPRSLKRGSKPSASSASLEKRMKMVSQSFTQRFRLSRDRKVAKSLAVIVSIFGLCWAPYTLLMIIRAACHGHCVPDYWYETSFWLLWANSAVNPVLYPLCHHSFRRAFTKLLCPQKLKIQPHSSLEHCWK

For `O=C(c1ccc2cc(OCCCN3CCCCC3)ccc2c1)N1CCCC1` [Compound 1], the “effect of illumination of compound solution at 360 ± 20 nm on affinity” value (H3R [1]) was “not affected”.

With `O=C(c1cccc(/N=N/c2cccc(OCCCN3CCCCC3)c2)c1)N1CCCC1` [Compound 28] the “increase in H3R binding affinity upon photoisomerization” value (H3R [1]; illumination at 360 nm, PSS cis vs trans, listed as VUF14738) was “over 10 fold”, the “affinity for H2R” value (hH2R) was “no measurable affinity” and the “affinity for H4R” value (hH4R) was “no measurable affinity”. For the same molecule, the “change in current upon superfusion of compound only” value (H3R [2]; noninjected and H3R-GIRK expressing oocytes) was “did not result in changes in current”, the photoisomerization half-life ([3]; illumination 360 ± 20 nm) was 16 ± 0.9 s and the photoisomerization half-life ([3]; illumination 434 ± 9 nm) was 11 ± 0.3 s. For the same molecule, the “photodegradation (1H NMR and LC-MS)” value ([4]; 48 h illumination at 360 ± 20 nm, 0.77 mW/mm^2) was “no apparent photodegradation” and the “resistance to fatigue / photobleaching” value ([4]; over 1000 isomerization cycles, 360 ± 20 and 434 ± 9 nm, 20 s intervals) was “highly resistant to photobleaching”.

In the case of `NCCc1c[nH]cn1` [Histamine], the “effect of illumination of compound solution at 360 ± 20 nm on affinity” value (H3R [1]) is reported as “not affected”.

With `NC(=NCc1ccc(Cl)cc1)SCCCc1cnc[nH]1` [clobenpropit] the “inhibition of GIRK channel activation by histamine (1 μM)” value (H3R [2]; simultaneous superfusion, 1 μM) was “fully inhibited”.

With pertussis toxin the “inhibition of GIRK channel activation by histamine (1 μM)” value (H3R [2]; pretreating the oocytes, 1.37 ng/oocyte) was “fully inhibited”.
